Measurements taken from publication PMC11842817 (Nature Communications, 2025).
Several values for one entry are separate records, joined by “and”; a condition that tells them apart may be missing. Equal entries are not always repeated. Entries after “also recorded” stand apart in the source; their conditions may differ.

How the values were obtained:
SyoA [1] = target: T1, SyoA (Amycolatopsis thermoflava, UniProt A0AAX7FLX8); experiment: In vitro H2O2-driven; type: biochemical, Amycolatopsis thermoflava N1165; conditions: 1 µM SyoA; for concentration of demethylated aromatic product (individual replicates): 10 mM H2O2, 0.5 mM syringol; for concentration of demethylated aromatic product (individual replicates) / concentration of demethylated aromatic product (mean of 3 replicates): 0.5 mM syringaldehyde or 2 mM 4-methylsyringol, 30 °C, 60 min; for total turnover number (TTN): 10 mM H2O2, 60 min; for concentration of demethylated aromatic product (mean of 3 replicates): 50 mM Tris pH 7.5, 10 mM H2O2, 0.5 mM syringol
T1 sequence (A0AAX7FLX8 1-412): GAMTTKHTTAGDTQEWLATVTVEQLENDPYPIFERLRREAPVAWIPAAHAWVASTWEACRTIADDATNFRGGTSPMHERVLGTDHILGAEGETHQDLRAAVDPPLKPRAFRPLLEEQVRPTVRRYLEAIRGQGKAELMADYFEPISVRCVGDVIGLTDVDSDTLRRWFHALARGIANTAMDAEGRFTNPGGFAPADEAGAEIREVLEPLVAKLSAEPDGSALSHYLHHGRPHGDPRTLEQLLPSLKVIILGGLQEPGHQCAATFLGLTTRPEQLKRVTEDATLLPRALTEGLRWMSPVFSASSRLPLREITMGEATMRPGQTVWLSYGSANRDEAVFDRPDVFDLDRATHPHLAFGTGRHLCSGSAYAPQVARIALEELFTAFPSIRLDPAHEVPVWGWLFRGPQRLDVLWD
In short: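 SyoA expressed in E. coli BL21(DE3) and purified by Ni affinity then anion exchange. Enzyme at 1 µM in 50 mM Tris pH 7.5 with 0.5–2 mM test compound (from DMSO stock), preincubated 2 min at 30 °C. Started with 10 mM H2O2 and run 60 min at 30 °C, then quenched with catalase; triplicate. Products quantified by C18 HPLC (20–95% MeCN/0.1% TFA, 254 nm) against internal-standard calibration (20–500 µM), or by GC-MS after ethyl acetate extraction.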

[2] = tested on: GcoA mutants (GcoAEE, GcoAQT, GcoAET); experiment: In vitro H2O2-driven O-demethylation by I-helix mutants, HPLC; type: biochemical, Amycolatopsis thermoflava; conditions: mutation of Gln248 and/or Glu249, 20 mM H2O2
In short: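 GcoA mutants carried N-terminal His6-TEV tags, were expressed in E. coli BL21(DE3) and purified by Ni affinity. Reactions used 1 µM enzyme in 50 mM Tris pH 7.5 with 0.5–2 mM test compound, preincubated 2 min at 30 °C. Started with 20 mM H2O2 and run 60 min at 30 °C, then catalase-quenched; triplicate. Products quantified by C18 HPLC at 254 nm against calibration curves.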

[3] = tested on: GcoA mutants (GcoAEE, GcoAQT, GcoAET) with GcoB; experiment: In vitro NADH/O2-driven; type: biochemical, Amycolatopsis thermoflava
In short: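 GcoA mutants at 0.5 µM with 1 µM GcoB and 100 µg/mL catalase in oxygenated 50 mM Tris pH 7.5 at 30 °C. About 320 µM NADH added first to record background oxidation. Started with 1 mM test compound; A340 followed for about 10 min, then left about 1 h at room temperature. No-P450 controls included. Products analysed by C18 HPLC at 254 nm.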

[4] = tested on: GcoA mutants (GcoAEE, GcoAQT, GcoAET); experiment: UV-Vis substrate binding analysis of I-helix mutants; design: species or system Amycolatopsis thermoflava
SyoA [5] = target: T1, SyoA; experiment: Substrate binding affinity; design: species or system Amycolatopsis thermoflava N1165; conditions: 50 mM potassium phosphate pH 7.4, n = 3, hyperbolic fit
In short: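 SyoA at about 2–8 µM in 50 mM potassium phosphate pH 7.4 titrated with test compound from 1, 10 or 100 mM DMSO stocks (at most 10 µL per stock). Difference spectra recorded from 300–600 nm until no further shift. Peak-to-trough ΔA taken at 390−419, 500−419 or 500−570 nm depending on ligand, then fitted to a hyperbolic equation for KD; triplicate titrations.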

SyoA/SyoB = experiment: In vitro NADH/O2-driven; type: biochemical, Amycolatopsis thermoflava N1165; conditions: ~320 μM NADH; for O-demethylation by reconstituted SyoA/SyoB monooxygenase system: 1 μM SyoA, 1 μM SyoB, 1 mM substrate, 30 °C
In short: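 Reconstituted system of 1 µM SyoA, 1 µM His-tagged SyoB and 100 µg/mL catalase in oxygenated 50 mM Tris pH 7.5 at 30 °C. Background NADH (about 320 µM) oxidation recorded first. Started with 1 mM test compound from DMSO stock; A340 (ε 6.22 mM−1 cm−1) monitored about 10 min, then about 1 h at room temperature for full NADH use. No-P450 controls included. Products analysed by HPLC.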

SyoA [6] = target: T1, SyoA; experiment: UV-Vis spin-state shift / substrate binding analysis; design: species or system Amycolatopsis thermoflava N1165; conditions: ligand titrated until Soret band stopped shifting
In short: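 SyoA at about 3 µM in 50 mM Tris pH 7.5 received test compound in 1 µL aliquots from 100 mM DMSO stock. Spectra recorded from 600–250 nm until no further shift. Spin-state change read from the Soret band (417 nm) or the Q-bands (568 and 535 nm).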

[7] = tested on: SyoA mutants (SyoAEE, SyoAQT, SyoAET); experiment: In vitro H2O2-driven O-demethylation by I-helix mutants, HPLC; type: biochemical, Amycolatopsis thermoflava N1165; conditions: mutation of Gln252 and/or Glu253
In short: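 SyoA I-helix mutants expressed in E. coli BL21(DE3) and purified by Ni affinity only. Enzyme at 1 µM in 50 mM Tris pH 7.5 with 0.5–2 mM test compound, preincubated 2 min at 30 °C. Started with 10 mM H2O2 and run 60 min at 30 °C, then catalase-quenched; triplicate. Products quantified by C18 HPLC at 254 nm with internal standard and product calibration curves.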

[8] = tested on: SyoA mutants (SyoAEE, SyoAQT, SyoAET); experiment: UV-Vis substrate binding analysis of I-helix mutants; design: species or system Amycolatopsis thermoflava N1165

Row | SMILES | concentration of demethylated aromatic product (individual replicates) (SyoA [1]) | Kd (SyoA [5]) [µM] | total turnover number (TTN) (SyoA [1]) | concentration of demethylated aromatic product (mean of 3 replicates) (SyoA [1]) [µM] | O-demethylation by reconstituted SyoA/SyoB monooxygenase system (SyoA/SyoB) | further results
1 | COc1ccccc1O [guaiacol] |  |  |  |  |  | hydrogen peroxide driven O-demethylation by mutants compared to wild type [2]: loss of peroxygenase activity; monooxygenase activity compared to wild type ([3]; GcoAEE): significant reduction in the monooxygenase activity; monooxygenase activity compared to wild type ([3]; GcoAET): significant reduction in the monooxygenase activity; monooxygenase activity compared to wild type ([3]; GcoAQT): complete loss in activity; substrate binding to mutants (UV-Vis) [4]: not drastically impacted by the mutations
2 | COc1cc(C=O)cc(OC)c1O [syringaldehyde] |  | 341 ± 25 | 308 | 308 ± 27 | did not O-demethylate; also recorded: no O-demethylation | 
3 | COc1cccc(OC)c1O [syringol] |  | 16 ± 1 | 142 | 142 ± 15 | did not O-demethylate; also recorded: no O-demethylation | shift to the HS (high-spin) form using the Soret band (SyoA [6]): ~ 70%; NADH consumption in reaction containing SyoA, SyoB and substrate (SyoA/SyoB; monitored at 340 nm): NADH was consumed; substrate consumed (SyoA [1]; over 60 min, 10 mM H2O2): ~ 65%; hydrogen peroxide driven O-demethylation by mutants compared to wild type [7]: loss of peroxygenase activity; substrate binding to mutants (UV-Vis) [8]: not drastically impacted by the mutations

Now from value to molecule, other results behind:

Row | concentration of demethylated aromatic product (individual replicates) (SyoA [1]) | Kd (SyoA [5]) [µM] | total turnover number (TTN) (SyoA [1]) | concentration of demethylated aromatic product (mean of 3 replicates) (SyoA [1]) [µM] | SMILES | O-demethylation by reconstituted SyoA/SyoB monooxygenase system (SyoA/SyoB) | further results
4 | 155 µM and 125 µM and 146 µM |  |  |  | COc1cccc(O)c1O [1b, 3-methoxycatechol] |  | 
5 | 332 µM and 314 µM and 279 µM |  |  |  | COc1cc(C=O)cc(O)c1O [3a, 5-hydroxyvanillin] |  | 
6 | 802 µM and 822 µM and 762 µM |  |  |  | COc1cc(C)cc(O)c1O [2a, 3-methoxy-5-methylbenzene-1,2-diol] |  | 
